This note sets out measurements from ChEMBL document CHEMBL1125795, “Substrate analogue renin inhibitors containing replacements of histidine in P2 or isosteres of the amide bond between P3 and P2 sites” (J Med Chem, 1991).

Each structure is given as a SMILES string.

One series deals with Pepsin A (Sus scrofa, UniProt P00791). The experiment in a line: In vitro inhibitory activity against porcine Pepsin. A digest of the protocol:
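Porcine pepsin (20 units) digesting hemoglobin at pH 1.8, 10 min, 35.5 °C. Released TCA-soluble peptides measured at 280 nm; IC50 is the concentration halving peptide liberation.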

Another series deals with T1, Renin (Homo sapiens, UniProt P00797).
T1 sequence (P00797 whole entry): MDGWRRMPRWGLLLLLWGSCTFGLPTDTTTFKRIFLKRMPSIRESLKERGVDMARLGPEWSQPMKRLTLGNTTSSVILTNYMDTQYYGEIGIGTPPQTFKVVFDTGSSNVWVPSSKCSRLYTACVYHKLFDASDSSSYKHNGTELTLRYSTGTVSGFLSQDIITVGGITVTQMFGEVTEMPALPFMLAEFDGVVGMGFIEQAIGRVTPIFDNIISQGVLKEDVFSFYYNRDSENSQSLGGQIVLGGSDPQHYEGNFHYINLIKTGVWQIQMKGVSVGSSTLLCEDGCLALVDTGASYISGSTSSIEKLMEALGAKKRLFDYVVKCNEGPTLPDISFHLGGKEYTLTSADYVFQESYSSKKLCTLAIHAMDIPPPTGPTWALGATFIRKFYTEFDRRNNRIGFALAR
Briefly: In vitro for inhibitory activity against human renin. A digest of the protocol:
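Endogenous renin and angiotensinogen in human EDTA plasma; incubation mixture of 76 mM maleate pH 5.5, 7.2 mM EDTA, 1% DMSO, 8.3 mM 8-hydroxyquinoline; 2 h at 37 °C, then on ice; angiotensin I measured by radioimmunoassay. At least three inhibitor concentrations bracketing the IC50; IC50 calculated from percent inhibition.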

The next series deals with T2, Cathepsin D (Bos taurus, UniProt P80209).
T2 sequence (P80209 whole entry): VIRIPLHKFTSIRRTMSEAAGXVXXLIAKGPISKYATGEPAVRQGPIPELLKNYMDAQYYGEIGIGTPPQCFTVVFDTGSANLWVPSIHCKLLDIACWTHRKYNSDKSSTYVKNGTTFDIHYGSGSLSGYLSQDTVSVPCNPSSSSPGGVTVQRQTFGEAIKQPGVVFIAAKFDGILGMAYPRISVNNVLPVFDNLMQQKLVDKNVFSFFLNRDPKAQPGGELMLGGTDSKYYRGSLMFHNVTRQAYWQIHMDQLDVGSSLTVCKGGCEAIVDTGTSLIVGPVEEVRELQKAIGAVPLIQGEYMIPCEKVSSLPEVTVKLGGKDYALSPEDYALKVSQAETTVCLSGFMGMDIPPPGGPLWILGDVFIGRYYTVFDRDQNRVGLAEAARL
Briefly: In vitro inhibitory activity against bovine Cathepsin D. In short, it runs like this: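 Bovine cathepsin D (100 munits) acting on hemoglobin at pH 3.2, 20 min, 37 °C. TCA-soluble peptides released were read by absorbance at 280 nm; IC50 taken as the concentration giving 50% inhibition of peptide liberation.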

A short description of series [1]: Plasma renin activity change in salt depleted cynomolgus monkeys after 180 minutes, administration of the compound. The format is functional, Cercopithecidae. In short, it runs like this:
(§1)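 Cynomolgus monkeys salt-depleted with furosemide 2 mg/kg im daily from 4 days before the experiment; haloperidol 0.3 mg/kg im for sedation on the test day. Conscious chair-restrained animals; systolic pressure by tail-cuff every 5 min, stabilized before dosing. Single oral 30 mg/kg dose, n = 4; PRA from blood samples. Change from T = 0 baseline, mean ± SE.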

Series [2] in a line: Partition coefficient (logP). The format is physicochemical. The following applies: octanol/water. A digest of the protocol: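 Octanol/water partition coefficient measured at pH 7.4.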
Series [3] can be described thus: Plasma renin activity change in salt depleted cynomolgus monkeys. The format is functional, Cercopithecidae. In short, it runs like this:
as §1

A short description of series [4]: Systolic blood pressure change in salt depleted cynomolgus monkeys. The class given is functional, Cercopithecidae. In short, it runs like this: as §1
The nature of series [5]: Duration of Systolic blood pressure decrease in salt depleted cynomolgus monkeys. The format is functional, Cercopithecidae. A digest of the protocol: as §1

Chain of Pepsin A (P00791 whole entry): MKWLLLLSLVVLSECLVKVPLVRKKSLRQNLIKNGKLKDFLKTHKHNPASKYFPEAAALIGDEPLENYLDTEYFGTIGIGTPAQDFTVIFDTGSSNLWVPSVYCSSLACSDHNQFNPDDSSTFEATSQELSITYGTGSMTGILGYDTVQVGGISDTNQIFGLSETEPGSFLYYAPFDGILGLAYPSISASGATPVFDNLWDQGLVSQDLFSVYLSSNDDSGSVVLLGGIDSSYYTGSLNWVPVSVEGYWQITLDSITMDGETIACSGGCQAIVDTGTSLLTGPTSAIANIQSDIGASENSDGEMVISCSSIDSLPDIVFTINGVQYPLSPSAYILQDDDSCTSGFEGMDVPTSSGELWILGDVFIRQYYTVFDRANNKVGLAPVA

As for `CC[C@H](C)[C@H](NC(=O)C[C@H](O)[C@H](CC1CCCCC1)NC(=O)CCNC(=O)[C@H](Cc1ccccc1)NC(=O)N1CCOCC1)C(=O)NCc1cnc(C)nc1N`, the IC50 against Pepsin A is above 10 µM; against Renin, 0.00028 µM; against Cathepsin D, above 10 µM.

Take `CC[C@H](C)[C@H](NC(=O)C[C@H](O)[C@@H](CC1CCCCC1)NC(=O)CCCNC(=O)[C@@H](Cc1ccccc1)NC(=O)OC(C)(C)C)C(=O)NCc1cnc(C)nc1N`: the values for the IC50 at Pepsin A, against Renin and against Cathepsin D were above 10 µM, 0.0285 µM and 3.2 µM, respectively.

For `CC[C@H](C)[C@H](NC(=O)C[C@H](O)[C@H](CC1CCCCC1)NC(=O)CSC[C@H](O)[C@H](Cc1ccccc1)NC(=O)OC(C)(C)C)C(=O)NCc1cnc(C)nc1N`, the IC50 on Pepsin A was above 100 µM; against Renin, 0.0063 µM; on Cathepsin D it was above 100 µM.

`CC[C@H](C)[C@H](NC(=O)C[C@H](O)[C@H](CC1CCCCC1)NC(=O)CCNC(=O)[C@H](Cc1ccccc1)NC(=O)N1CCC(N(C)C)CC1)C(=O)NCc1cnc(C)nc1N`: the IC50 is above 10 µM against Pepsin A, 0.00058 µM at Renin and 10 µM at Cathepsin D.

As to `CC[C@H](C)[C@H](NC(=O)C[C@H](O)[C@H](CC1CCCCC1)NC(=O)CS(=O)(=O)CC(=O)[C@H](Cc1ccccc1)NC(=O)OC(C)(C)C)C(=O)NCc1cnc(C)nc1N`, the figures for the IC50 against Pepsin A, against Renin and on Cathepsin D were above 10 µM, 0.24 µM and above 10 µM, respectively.

Regarding `CC[C@H](C)[C@H](NC(=O)C[C@H](O)[C@H](CC1CCCCC1)NC(=O)CSC[C@@H](O)[C@H](Cc1ccccc1)NC(=O)OC(C)(C)C)C(=O)NCc1cnc(C)nc1N`, the IC50 on Pepsin A was above 100 µM; against Renin it was 0.0055 µM; against Cathepsin D, 73 µM.

With `CC[C@H](C)[C@H](NC(=O)C[C@H](O)[C@H](Cc1ccccc1)NC(=O)[C@H](Cc1c[nH]cn1)NC(=O)[C@H](Cc1ccccc1)NC(=O)OC(C)(C)C)C(=O)NCc1cccnc1`, the IC50 against Pepsin A was above 10 µM; on Renin, 0.0029 µM; against Cathepsin D it was 5.8 µM.

As to `CC[C@H](C)[C@H](NC(=O)C[C@H](O)[C@@H](CC1CCCCC1)NC(=O)CCNC(=O)[C@@H](Cc1ccccc1)NC(=O)OC(C)(C)C)C(=O)NCc1cnc(C)nc1N`, the IC50 against Pepsin A stood at 18.5 µM; on Renin it was 0.0015 µM; at Cathepsin D, 7.9 µM. Further, the Change in series [1] was -21.6%; in series [3] it was -25.1%. Besides, in series [2], the logP was found to be 2.88.

With `CCOC(=O)C1CCN(C(=O)N[C@@H](Cc2ccccc2)C(=O)NCCC(=O)N[C@@H](CC2CCCCC2)[C@@H](O)CC(=O)N[C@H](C(=O)NCc2cnc(C)nc2N)[C@@H](C)CC)CC1`, the IC50 against Pepsin A was found to be 4.2 µM; against Renin, 0.00041 µM; on Cathepsin D, 3.15 µM.

Turning to `CC[C@H](C)[C@H](NC(=O)C[C@H](O)[C@H](CC1CCCCC1)NC(=O)CCNC(=O)[C@H](Cc1ccccc1)NC(=O)CCC[N+](C)(C)C)C(=O)NCc1cnc(C)nc1N.[Cl-]`, the IC50 was above 10 µM against Pepsin A, 0.008 µM at Renin and above 10 µM against Cathepsin D. Further, the results for the Change in series [1], in series [4] and in series [3] were -78.3%, -10.6% and -83.2%, respectively. Further, in series [2], the logP is 1.53. Moreover, the Duration in series [5] was above 130 min.

Regarding `CC[C@H](C)[C@H](NC(=O)C[C@H](O)[C@@H](CC1CCCCC1)NC(=O)CNC(=O)[C@@H](Cc1ccccc1)NC(=O)OC(C)(C)C)C(=O)NCc1cnc(C)nc1N`, the IC50 turned out to be 38.5 µM at Pepsin A, 0.0025 µM on Renin and 13 µM on Cathepsin D.

For the compound `CC[C@H](C)[C@H](NC(=O)[C@@H](C[C@H](O)[C@H](CC(C)C)NC(=O)CNC(=O)[C@H](Cc1ccccc1)NC(=O)OC(C)(C)C)C(C)C)C(=O)NCc1cnc(C)nc1N`, the IC50 against Pepsin A was 1.4 µM; on Renin, 0.0054 µM; against Cathepsin D, 3.9 µM.

For `CC[C@H](C)[C@H](NC(=O)C[C@H](O)[C@H](CC1CCCCC1)NC(=O)C[S+]([O-])CC(=O)[C@H](Cc1ccccc1)NC(=O)OC(C)(C)C)C(=O)NCc1cnc(C)nc1N` (stereo partly specified), the IC50 against Pepsin A is above 10 µM; on Renin it was 0.07 µM; against Cathepsin D, above 10 µM.

`CC[C@H](C)[C@H](NC(=O)C[C@H](O)[C@H](CC1CCCCC1)NC(=O)CC[C@@H](O)[C@H](Cc1ccccc1)NC(=O)OC(C)(C)C)C(=O)NCc1cnc(C)nc1N`: the IC50 against Pepsin A was 10 µM; at Renin it was 0.0012 µM; on Cathepsin D, above 10 µM.

Consider `CC[C@H](C)[C@H](NC(=O)C[C@H](O)[C@H](CC1CCCCC1)NC(=O)CCNC(=O)[C@@H](N)Cc1ccccc1)C(=O)NCc1cnc(C)nc1N`, for which the values for the IC50 on Pepsin A, against Renin and against Cathepsin D were above 10 µM, 0.0195 µM and above 10 µM, respectively.

For `CC[C@H](C)[C@H](NC(=O)C[C@H](O)[C@H](CC1CCCCC1)NC(=O)CCC(=O)[C@H](Cc1ccccc1)NC(=O)OC(C)(C)C)C(=O)NCc1cnc(C)nc1N`, the IC50 against Pepsin A is above 10 µM; against Renin it was 0.0085 µM; against Cathepsin D, above 10 µM.

Regarding `CC[C@H](C)[C@H](NC(=O)C[C@H](O)[C@@H](CC1CCCCC1)NC(=O)CNC(=O)[C@@H](Cc1ccccc1)NC(=O)OC(C)(C)C)C(=O)NCc1cccnc1`, the IC50 at Pepsin A is 40 µM; on Renin, 0.0028 µM; against Cathepsin D it was 6.5 µM.

On to `CC[C@H](C)[C@H](NC(=O)[C@@H](C[C@H](O)[C@H](CC(C)C)NC(=O)CSCC(=O)[C@H](Cc1ccccc1)NC(=O)OC(C)(C)C)C(C)C)C(=O)NCc1cnc(C)nc1N`, for which the IC50 against Pepsin A came to 6 µM; against Renin, 0.0054 µM; at Cathepsin D, 8.8 µM.

For `CC[C@H](C)[C@H](NC(=O)C[C@H](O)[C@H](CC1CCCCC1)NC(=O)[C@H](C)NC(=O)[C@H](Cc1ccccc1)NC(=O)OC(C)(C)C)C(=O)NCc1cnc(C)nc1N`, the IC50 was 0.95 µM on Pepsin A, 0.00053 µM on Renin and 0.028 µM against Cathepsin D.

Consider `CC[C@H](C)[C@H](NC(=O)[C@@H](C[C@H](O)[C@H](CC(C)C)NC(=O)CCNC(=O)[C@H](Cc1ccccc1)NC(=O)OC(C)(C)C)C(C)C)C(=O)NCc1cnc(C)nc1N`, for which the IC50 was found to be 0.83 µM against Pepsin A, 0.0041 µM against Renin and 4.7 µM at Cathepsin D.

Consider `CC[C@H](C)[C@H](NC(=O)C[C@H](O)[C@H](CC1CCCCC1)NC(=O)CCNC(=O)[C@@H](Cc1ccccc1)NC(=O)CC(C)(C)N)C(=O)NCc1cnc(C)nc1N`, for which the IC50 is above 10 µM at Pepsin A, 0.0018 µM on Renin and above 10 µM at Cathepsin D.

Consider `CC[C@H](C)[C@H](NC(=O)C[C@H](O)[C@H](CC1CCCCC1)NC(=O)CC[C@H](O)[C@H](Cc1ccccc1)NC(=O)OC(C)(C)C)C(=O)NCc1cnc(C)nc1N`, for which the IC50 at Pepsin A is above 10 µM; against Renin it was 0.0042 µM; against Cathepsin D, above 10 µM.

For `CC[C@H](C)[C@H](NC(=O)C[C@H](O)[C@H](CC1CCCCC1)NC(=O)CCNC(=O)[C@H](Cc1ccccc1)NC(=O)N1CCC(N)CC1)C(=O)NCc1cnc(C)nc1N.Cl.Cl`, the values for the IC50 at Pepsin A, at Renin and on Cathepsin D were above 10 µM, 0.00076 µM and 8.5 µM, respectively. The Change is -89.3% in series [1], -24.7% in series [4] and -90.5% in series [3]. This compound also displayed a logP in series [2] of 1.83. Also, the Duration in series [5] was above 180 min.

As for `CC[C@H](C)[C@H](NC(=O)C[C@H](O)[C@H](CC1CCCCC1)NC(=O)CCNC(=O)[C@@H](Cc1ccccc1)NC(=O)N1CCC(C(=O)O)CC1)C(=O)NCc1cnc(C)nc1N`, the IC50 at Pepsin A was above 10 µM; against Renin, 0.00115 µM; at Cathepsin D, above 10 µM.

Turning to `CC[C@H](C)[C@H](NC(=O)C[C@H](O)[C@H](CC1CCCCC1)NC(=O)CCNC(=O)[C@H](Cc1ccccc1)NC(=O)CCCCCN)C(=O)NCc1cnc(C)nc1N`, the values for the IC50 against Pepsin A, against Renin and against Cathepsin D were above 10 µM, 0.0045 µM and above 10 µM, respectively.

As for `CC[C@H](C)[C@H](NC(=O)C[C@H](O)[C@H](CC1CCCCC1)NC(=O)CCNC(=O)[C@H](Cc1ccccc1)NC(=O)N1CCC(NC(=O)OC(C)(C)C)CC1)C(=O)NCc1cnc(C)nc1N`, the IC50 was above 10 µM against Pepsin A, 0.00065 µM on Renin and 5.9 µM against Cathepsin D.

Broadly, the IC50 is the concentration at which inhibition is half-maximal. Lower therefore signals greater potency. By logP is commonly meant the decadic logarithm of the partition coefficient of the neutral form, usually between octanol and water.
